Measurements as given in ChEMBL document CHEMBL5724801, “EUbOPEN Chemogenomics Library - Multiplex” (2024).
Several values for one entry are separate records, joined by “and”; a condition that tells them apart may be missing. Identical values can stand only once.

Key:
[1] = test system: HEK-293T; assay: Multiplex assay against HEK293T; assay type: toxicity, cell-based; conditions: human
How it was run: (§1)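 Imaging took place on a CQ1 microscope at 37°C and 5% CO2 once compound had been added to live cells stained at seeding with Hoechst33342, BioTracker Green Microtubule Cytoskeleton Dye, MitoTracker Red and Annexin V Alexa Fluor 680. CellPathfinder machine-learning gating classed cells as Hoechst high-intensity objects or normal cells, classed normal cells as having healthy, pyknosed or fragmented nuclei, and classed pyknosed cells as mitotic or apoptotic. Tubulin, mitochondrial-mass and membrane-permeability phenotypes are per cents of the healthy-nucleus cells.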

[2] = test system: Fibroblast; assay: Multiplex assay against human fibroblast; assay type: toxicity, cell-based; how it was run: as §1
[3] = 12 h, 1 µM, compound concentration 1 uM
[4] = 12 h, 10 µM, compound concentration 10 uM
[5] = 24 h, 1 µM, compound concentration 1 uM
[6] = 24 h, 10 µM, compound concentration 10 uM
[7] = 48 h, 1 µM, compound concentration 1 uM
[8] = 48 h, 10 µM, compound concentration 10 uM

Cc1nc2ccc(Oc3ccc(F)cc3)cc2c(=O)n1C[C@H]1CCCN(C(C)C)C1.Cl
Population Apoptotic (%) [1, 3]: 40% and 61% | Population Fragmented Nuclei (%) [1, 3]: 7% and 5% | Population Healthy Nuclei (%) [1, 3]: 80% and 70% | Population Membrane Permeable-Phenotype (%) [1, 3]: 0% | Population Mitochondria Different-Phenotype (%) [1, 3]: 50% and 69% | Population Mitotic Cells (%) [1, 3]: 60% and 38% | Population Normal (%) [1, 3]: 93% and 72% | Population Pyknosed Nuclei (%) [1, 3]: 11% and 24% | Population Tubulin-Different-Phenotype (%) [1, 3]: 42% and 34% | Total Cell Count [1, 3]: 381 and 204 | Population Apoptotic (%) [1, 4]: 54% and 61% | Population Fragmented Nuclei (%) [1, 4]: 7% and 8% | Population Healthy Nuclei (%) [1, 4]: 78% and 74% | Population Hoechst High Intensity Objects (%) [1, 4]: 17% and 20% | Population Membrane Permeable-Phenotype (%) [1, 4]: 0% | Population Mitochondria Different-Phenotype (%) [1, 4]: 81% and 94% | Population Mitotic Cells (%) [1, 4]: 45% and 38% | Population Normal (%) [1, 4]: 82% and 79% | Population Pyknosed Nuclei (%) [1, 4]: 13% and 17% | Population Tubulin-Different-Phenotype (%) [1, 4]: 76% and 73% | Total Cell Count [1, 4]: 405 and 310 | Population Apoptotic (%) [1, 5]: 31% and 37% | Population Fragmented Nuclei (%) [1, 5]: 11% | Population Healthy Nuclei (%) [1, 5]: 80% and 72% | Population Membrane Permeable-Phenotype (%) [1, 5]: 0% | Population Mitochondria Different-Phenotype (%) [1, 5]: 36% and 52% | Population Mitotic Cells (%) [1, 5]: 68% and 62% | Population Normal (%) [1, 5]: 95% and 77% | Population Pyknosed Nuclei (%) [1, 5]: 8% and 16% | Population Tubulin-Different-Phenotype (%) [1, 5]: 27% and 20% | Total Cell Count [1, 5]: 553 and 281 | Population Apoptotic (%) [1, 6]: 49% and 68% | Population Fragmented Nuclei (%) [1, 6]: 10% and 11% | Population Healthy Nuclei (%) [1, 6]: 73% and 75% | Population Hoechst High Intensity Objects (%) [1, 6]: 12% and 23% | Population Membrane Permeable-Phenotype (%) [1, 6]: 3% and 0% | Population Mitochondria Different-Phenotype (%) [1, 6]: 67% and 88% | Population Mitotic Cells (%) [1, 6]: 50% and 31% | Population Normal (%) [1, 6]: 87% and 76% | Population Pyknosed Nuclei (%) [1, 6]: 15% and 12% | Population Tubulin-Different-Phenotype (%) [1, 6]: 70% and 68% | Total Cell Count [1, 6]: 525 and 334 | Population Apoptotic (%) [1, 7]: 27% and 60% | Population Fragmented Nuclei (%) [1, 7]: 19% and 13% | Population Healthy Nuclei (%) [1, 7]: 75% and 80% | Population Hoechst High Intensity Objects (%) [1, 7]: 1% and 7% | Population Membrane Permeable-Phenotype (%) [1, 7]: 1% and 0% | Population Mitochondria Different-Phenotype (%) [1, 7]: 22% and 36% | Population Mitotic Cells (%) [1, 7]: 72% and 39% | Population Normal (%) [1, 7]: 98% and 92% | Population Pyknosed Nuclei (%) [1, 7]: 5% and 6% | Population Tubulin-Different-Phenotype (%) [1, 7]: 14% | Total Cell Count [1, 7]: 901 and 380 | Population Apoptotic (%) [1, 8]: 47% and 67% | Population Fragmented Nuclei (%) [1, 8]: 15% and 17% | Population Healthy Nuclei (%) [1, 8]: 74% and 72% | Population Hoechst High Intensity Objects (%) [1, 8]: 11% and 22% | Population Membrane Permeable-Phenotype (%) [1, 8]: 2% and 0% | Population Mitochondria Different-Phenotype (%) [1, 8]: 60% and 69% | Population Mitotic Cells (%) [1, 8]: 52% and 32% | Population Normal (%) [1, 8]: 88% and 78% | Population Pyknosed Nuclei (%) [1, 8]: 9% | Population Tubulin-Different-Phenotype (%) [1, 8]: 62% and 58% | Total Cell Count [1, 8]: 754 and 459 | Population Apoptotic (%) [2, 3]: 34% and 44% | Population Fragmented Nuclei (%) [2, 3]: 19% and 24% | Population Healthy Nuclei (%) [2, 3]: 67% and 47% | Population Hoechst High Intensity Objects (%) [2, 3]: 5% and 9% | Population Mitochondria Different-Phenotype (%) [2, 3]: 4% and 8% | Population Mitotic Cells (%) [2, 3]: 65% and 55% | Population Normal (%) [2, 3]: 94% and 90% | Population Pyknosed Nuclei (%) [2, 3]: 13% and 29% | Population Tubulin-Different-Phenotype (%) [2, 3]: 31% and 70% | Total Cell Count [2, 3]: 184 and 111 | Population Apoptotic (%) [2, 4]: 53% and 61% | Population Fragmented Nuclei (%) [2, 4]: 19% and 36% | Population Healthy Nuclei (%) [2, 4]: 61% and 44% | Population Hoechst High Intensity Objects (%) [2, 4]: 4% and 3% | Population Membrane Permeable-Phenotype (%) [2, 4]: 1% and 5% | Population Mitochondria Different-Phenotype (%) [2, 4]: 22% and 25% | Population Mitotic Cells (%) [2, 4]: 46% and 38% | Population Normal (%) [2, 4]: 95% and 96% | Population Pyknosed Nuclei (%) [2, 4]: 19% | Population Tubulin-Different-Phenotype (%) [2, 4]: 88% and 80% | Total Cell Count [2, 4]: 241 and 205 | Population Apoptotic (%) [2, 5]: 66% and 38% | Population Fragmented Nuclei (%) [2, 5]: 17% and 29% | Population Healthy Nuclei (%) [2, 5]: 68% and 50% | Population Hoechst High Intensity Objects (%) [2, 5]: 3% and 7% | Population Mitochondria Different-Phenotype (%) [2, 5]: 6% and 17% | Population Mitotic Cells (%) [2, 5]: 33% and 61% | Population Normal (%) [2, 5]: 96% and 92% | Population Pyknosed Nuclei (%) [2, 5]: 13% and 20% | Population Tubulin-Different-Phenotype (%) [2, 5]: 30% and 73% | Total Cell Count [2, 5]: 186 and 112
